Results published in ChEMBL document CHEMBL1158043, “Allergy-preventive phenolic glycosides from Populus sieboldii” (J Nat Prod, 2006).
Activity calls are given as the source filed them. No cut-off for these calls is given here.

Assays:
[1] = tested on: Mus musculus; test: Allergy preventing effect in hen egg […]-sensitized ddY mouse assessed as inhibition of blood flow decrease in tail artery at 20 mg/kg, po after 7 days relative to control; type: functional, organism-based; parameters: dose 20 mg/kg
Outline: (§1)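 Male ddY mice, 5 weeks old, sensitized s.c. with 50 µg HEL in complete Freund's adjuvant on day 0. Compound given orally at 20 mg/kg on days 0, 3, 6 and 9, 1 h before measurement. After 10 min prewarming at 37 °C, tail subcutaneous blood flow was read by non-contact laser Doppler for 10 min daily over 9 days without anesthesia. Values are % of each mouse's normal flow, mean ± SE, n = 5, compared with HEL-sensitized controls.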

[2] = tested on: Platelet; test: Inhibition of platelet aggregation in hen egg […]-sensitized ddY mouse blood after 9 days; type: functional, tissue-based
Outline: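 Mice were HEL-sensitized and dosed orally at 20 mg/kg as in the blood-flow assay. On day 9, whole blood was drawn under diethyl ether anesthesia, anticoagulated with 3.8% sodium citrate and held 30 min at room temperature. Aggregation was induced with 8 µM ADP and measured by screen filtration pressure on a whole-blood aggregometer. Read-out is cohesion rate, mean ± SE, n = 5.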

[3] = tested on: Mus musculus; test: Allergy preventing effect in hen egg […]-sensitized ddY mouse assessed as inhibition of blood flow decrease in tail artery at 20 mg/kg, po after 6 days relative to control; type: functional, organism-based; parameters: dose 20 mg/kg; outline: as §1
[4] = tested on: Mus musculus; test: Allergy preventing effect in hen egg […]-sensitized ddY mouse assessed as inhibition blood flow decrease in tail artery at 20 mg/kg, po relative to control; type: functional, organism-based; parameters: dose 20 mg/kg; outline: as §1
[5] = tested on: Mus musculus; test: Allergy preventing effect in hen egg […]-sensitized ddY mouse assessed as inhibition of blood flow decrease in tail artery at 20 mg/kg, po after 5 days relative to control; type: functional, organism-based; parameters: dose 20 mg/kg; outline: as §1

SMILES | Activity [1] | Activity [2] | Activity [3] | Activity [4] | Activity [5]
COc1cc(O)c(C(=O)/C=C/c2ccc(O)cc2)c(O[C@@H]2O[C@H](CO)[C@@H](O)[C@H](O)[C@H]2O)c1 | Active | Active | Active | – | –
CC(=O)OC[C@H]1O[C@@H](Oc2cc(COC(=O)c3ccccc3)ccc2O)[C@H](O)[C@@H](O)[C@@H]1O | – | Active | – | Active | –
O=C(OCc1ccc(O)c(O[C@@H]2O[C@H](CO)[C@@H](O)[C@H](O)[C@H]2O)c1)c1ccccc1 | – | Active | – | Active | –
COc1cc(O[C@@H]2O[C@H](CO)[C@@H](O)[C@H](O)[C@H]2O)c2c(c1)O[C@H](c1ccc(O)cc1)CC2=O | Active | inactive | Active | – | –
OCc1ccccc1O[C@@H]1O[C@H](CO)[C@@H](O)[C@H](O)[C@H]1O | – | – | – | – | Active
